As usually defined, the inhibition is the percentage by which the read-out fell short of the control. A word on the ΔTm: it is the change in melting temperature against a reference sample. In general, IC50 refers to the concentration that inhibits the measured activity by half.

These results are taken from ChEMBL document CHEMBL5247671, “Design and Synthesis of Pyrazole-Based Macrocyclic Kinase Inhibitors Targeting BMPR2” (ACS Med Chem Lett, 2023).

Experiment [1] has as its target T1, MAP/microtubule affinity-regulating kinase 4 (Homo sapiens) (UniProt Q96L34).
T1 sequence (whole entry): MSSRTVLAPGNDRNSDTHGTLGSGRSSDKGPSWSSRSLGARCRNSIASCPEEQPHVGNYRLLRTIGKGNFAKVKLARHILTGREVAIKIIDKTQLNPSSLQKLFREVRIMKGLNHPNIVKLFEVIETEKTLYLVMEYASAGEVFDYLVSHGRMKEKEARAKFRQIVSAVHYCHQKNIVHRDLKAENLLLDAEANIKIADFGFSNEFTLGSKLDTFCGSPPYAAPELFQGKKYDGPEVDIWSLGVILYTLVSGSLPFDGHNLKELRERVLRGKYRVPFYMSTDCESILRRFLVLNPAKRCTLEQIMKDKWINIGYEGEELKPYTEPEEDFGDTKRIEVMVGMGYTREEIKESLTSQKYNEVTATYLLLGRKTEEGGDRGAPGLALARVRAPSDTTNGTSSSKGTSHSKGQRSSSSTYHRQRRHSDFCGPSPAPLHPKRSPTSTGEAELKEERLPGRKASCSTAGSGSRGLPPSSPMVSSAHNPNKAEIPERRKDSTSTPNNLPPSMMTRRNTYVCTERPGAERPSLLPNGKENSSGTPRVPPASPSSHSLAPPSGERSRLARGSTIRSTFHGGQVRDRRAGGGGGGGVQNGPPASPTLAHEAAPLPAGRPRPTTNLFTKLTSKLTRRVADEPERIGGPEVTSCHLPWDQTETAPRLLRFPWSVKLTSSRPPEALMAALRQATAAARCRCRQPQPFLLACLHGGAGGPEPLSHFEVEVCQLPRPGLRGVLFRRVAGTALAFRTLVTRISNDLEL
As to the kind of experiment: Inhibition of recombinant MARK4 (unknown origin) at 10 uM by DSF assay relative to staurosporine. An outline of the steps: (§1)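 Differential scanning fluorimetry on an in-house panel of 90 recombinant kinases. Stabilization is read as the shift in melting temperature (ΔTm) relative to ligand-free protein. Staurosporine served as the positive control, and binding was also compared against its ΔTm.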
In general terms: In DSF a fluorescence change marks the thermal transition of the protein.

Experiment [2] deals with Vascular endothelial growth factor receptor 1 (Homo sapiens) (UniProt P17948). As to the kind of experiment: Binding affinity to recombinant FLT1 (unknown origin) assessed as change in melting temperature at 10 uM by DSF assay. Summed up:
as §1

Experiment [3] deals with T2, Glycogen synthase kinase-3 beta (Homo sapiens, UniProt P49841). Put plainly: Inhibition of N-terminal NanoLuc-fused full length lysed GSK3B (unknown origin) transfected in HEK293T cells incubated for 2 hrs in presence of tracer K8 by NanoBRET assay. Type of experiment: cell-based. Summed up:
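GSK3B NanoBRET run in the lysed mode, with cells permeabilized by digitonin to bypass compound cell penetration. EC50 values were derived from tracer displacement.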
In general terms: BRET reads energy transfer from a luciferase to a nearby fluorophore.
Target sequence in this assay (P49841 whole entry, the tested form may be a part): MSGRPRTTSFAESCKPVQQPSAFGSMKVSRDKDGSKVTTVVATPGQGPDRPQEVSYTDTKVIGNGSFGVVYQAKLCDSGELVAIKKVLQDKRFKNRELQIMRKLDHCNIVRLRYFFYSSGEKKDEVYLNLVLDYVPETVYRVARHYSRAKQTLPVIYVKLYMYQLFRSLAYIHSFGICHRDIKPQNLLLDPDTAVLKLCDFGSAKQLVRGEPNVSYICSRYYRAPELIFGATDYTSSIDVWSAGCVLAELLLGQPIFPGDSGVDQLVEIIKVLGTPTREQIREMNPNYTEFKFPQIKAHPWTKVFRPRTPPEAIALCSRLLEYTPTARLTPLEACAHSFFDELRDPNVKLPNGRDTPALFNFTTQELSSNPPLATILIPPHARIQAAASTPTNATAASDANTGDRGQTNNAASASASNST

Experiment [4] concerns the target T3, Serine/threonine-protein kinase 4 (Homo sapiens) (UniProt Q13043).
T3 sequence (whole entry): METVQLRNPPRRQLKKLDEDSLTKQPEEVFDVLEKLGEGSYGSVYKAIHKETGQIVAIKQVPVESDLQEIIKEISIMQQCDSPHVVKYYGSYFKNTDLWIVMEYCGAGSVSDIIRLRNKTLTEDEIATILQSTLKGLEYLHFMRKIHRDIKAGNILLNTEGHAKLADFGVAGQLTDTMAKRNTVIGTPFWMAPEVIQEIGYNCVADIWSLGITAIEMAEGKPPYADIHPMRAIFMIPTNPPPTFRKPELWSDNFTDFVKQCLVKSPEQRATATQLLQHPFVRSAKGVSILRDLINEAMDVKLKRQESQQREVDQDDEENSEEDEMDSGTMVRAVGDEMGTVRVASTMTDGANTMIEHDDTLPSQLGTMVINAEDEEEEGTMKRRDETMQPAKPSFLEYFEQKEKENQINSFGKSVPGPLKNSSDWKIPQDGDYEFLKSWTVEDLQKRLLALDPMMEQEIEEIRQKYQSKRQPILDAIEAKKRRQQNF
As to the kind of experiment: Inhibition of recombinant STK4 (unknown origin) at 10 uM by DSF assay relative to staurosporine. Summed up:
as §1

Experiment [5] addresses T4, Bone morphogenetic protein receptor type-2 (Homo sapiens) (UniProt Q13873).
T4 sequence (whole entry): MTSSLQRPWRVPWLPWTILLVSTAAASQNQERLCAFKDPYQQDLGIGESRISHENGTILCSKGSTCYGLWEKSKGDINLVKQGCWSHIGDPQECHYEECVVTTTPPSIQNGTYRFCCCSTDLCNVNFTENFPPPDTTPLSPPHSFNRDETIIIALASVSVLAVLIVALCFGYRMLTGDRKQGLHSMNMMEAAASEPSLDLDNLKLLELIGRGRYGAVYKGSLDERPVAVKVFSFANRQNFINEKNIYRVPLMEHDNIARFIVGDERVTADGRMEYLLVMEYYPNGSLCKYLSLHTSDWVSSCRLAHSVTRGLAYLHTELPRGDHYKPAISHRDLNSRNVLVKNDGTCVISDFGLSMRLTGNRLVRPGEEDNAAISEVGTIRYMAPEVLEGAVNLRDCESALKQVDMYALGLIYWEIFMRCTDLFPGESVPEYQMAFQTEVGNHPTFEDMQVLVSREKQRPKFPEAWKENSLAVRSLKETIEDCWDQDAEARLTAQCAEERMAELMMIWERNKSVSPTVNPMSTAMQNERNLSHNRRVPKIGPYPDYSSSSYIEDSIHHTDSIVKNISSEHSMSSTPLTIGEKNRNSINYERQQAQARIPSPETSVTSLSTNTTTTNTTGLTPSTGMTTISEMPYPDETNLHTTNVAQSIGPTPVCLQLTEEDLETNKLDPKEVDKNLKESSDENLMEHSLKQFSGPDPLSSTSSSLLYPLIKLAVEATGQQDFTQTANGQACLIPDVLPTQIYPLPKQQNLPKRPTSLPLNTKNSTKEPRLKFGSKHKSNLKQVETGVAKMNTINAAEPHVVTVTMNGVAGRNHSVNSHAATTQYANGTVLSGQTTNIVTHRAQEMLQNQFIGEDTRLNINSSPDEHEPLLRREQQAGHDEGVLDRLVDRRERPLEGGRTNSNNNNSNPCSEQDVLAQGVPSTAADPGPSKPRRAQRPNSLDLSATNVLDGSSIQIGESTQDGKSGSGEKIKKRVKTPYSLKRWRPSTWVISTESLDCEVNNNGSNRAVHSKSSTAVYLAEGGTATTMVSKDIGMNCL
As to the kind of experiment: Binding affinity to recombinant BMPR2 (unknown origin) assessed as change in melting temperature at 10 uM by DSF assay. Summed up:
as §1

Experiment [6] deals with Cyclin-dependent kinase 2 (Homo sapiens) (UniProt P24941). Put plainly: Inhibition of recombinant CDK2 (unknown origin) at 10 uM by DSF assay relative to staurosporine. Summed up: as §1
For experiment [7], the target named is T5, Bone morphogenetic protein receptor type-2 (Homo sapiens, UniProt Q13873).
T5 sequence (Q13873 whole entry): T4 sequence (whole entry)
Put plainly: Inhibition of BMPR2 (174 to end residues) (unknown origin) using MBP as substrate incubated for 60 mins in presence of ATP by ADP Glo assay. An outline of the steps: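 Enzymatic inhibition of the BMPR2 kinase was read out by ADP-Glo detection of ADP formed, and IC50 values were derived from concentration–response data.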
(In general: In ADP-Glo the light output rises with the ADP produced.)

The target in experiment [8] is T2, Glycogen synthase kinase-3 beta. As to the kind of experiment: Binding affinity to recombinant GSK3B (unknown origin) assessed as change in melting temperature at 10 uM by DSF assay. Summed up: as §1
Target sequence in this assay (P49841 whole entry, looked up, the tested form may be a part): as the sequence (P49841 whole entry, the tested form may be a part) above

Sequence of Vascular endothelial growth factor receptor 1 (Homo sapiens) (P17948 whole entry): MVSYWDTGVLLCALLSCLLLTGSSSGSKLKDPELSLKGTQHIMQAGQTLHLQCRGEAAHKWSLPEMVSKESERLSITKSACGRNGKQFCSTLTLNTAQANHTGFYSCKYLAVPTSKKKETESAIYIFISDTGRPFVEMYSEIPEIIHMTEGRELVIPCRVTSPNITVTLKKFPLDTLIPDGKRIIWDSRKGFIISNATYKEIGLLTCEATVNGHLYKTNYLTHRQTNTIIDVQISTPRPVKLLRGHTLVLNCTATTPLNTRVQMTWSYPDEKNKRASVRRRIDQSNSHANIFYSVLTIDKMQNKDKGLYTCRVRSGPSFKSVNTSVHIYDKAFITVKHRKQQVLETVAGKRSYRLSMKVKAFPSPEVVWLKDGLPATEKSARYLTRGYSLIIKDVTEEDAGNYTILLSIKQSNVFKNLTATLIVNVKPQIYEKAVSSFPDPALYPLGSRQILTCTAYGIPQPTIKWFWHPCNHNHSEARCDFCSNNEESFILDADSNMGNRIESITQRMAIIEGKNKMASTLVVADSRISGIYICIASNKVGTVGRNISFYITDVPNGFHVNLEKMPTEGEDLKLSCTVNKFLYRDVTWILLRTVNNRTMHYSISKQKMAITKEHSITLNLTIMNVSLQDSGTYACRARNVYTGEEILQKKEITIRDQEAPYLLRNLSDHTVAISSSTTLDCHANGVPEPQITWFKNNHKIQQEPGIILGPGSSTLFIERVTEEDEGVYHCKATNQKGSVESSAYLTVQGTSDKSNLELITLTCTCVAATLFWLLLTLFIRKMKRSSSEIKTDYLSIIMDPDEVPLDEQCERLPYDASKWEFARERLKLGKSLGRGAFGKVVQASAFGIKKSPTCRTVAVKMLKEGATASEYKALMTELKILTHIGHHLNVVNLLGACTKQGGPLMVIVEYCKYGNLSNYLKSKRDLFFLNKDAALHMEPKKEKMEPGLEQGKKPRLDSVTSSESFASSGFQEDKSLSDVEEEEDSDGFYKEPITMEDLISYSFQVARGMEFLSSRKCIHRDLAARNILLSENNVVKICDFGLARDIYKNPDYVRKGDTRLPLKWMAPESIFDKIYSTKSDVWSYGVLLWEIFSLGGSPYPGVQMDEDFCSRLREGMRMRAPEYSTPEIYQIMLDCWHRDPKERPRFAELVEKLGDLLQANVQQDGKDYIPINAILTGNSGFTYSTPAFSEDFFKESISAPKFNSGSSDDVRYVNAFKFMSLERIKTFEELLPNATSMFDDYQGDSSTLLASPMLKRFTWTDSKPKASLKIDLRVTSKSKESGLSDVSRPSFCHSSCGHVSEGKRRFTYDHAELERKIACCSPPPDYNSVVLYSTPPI

As to `O=C1NCCc2ccc(cc2)Nc2nccc(n2)Nc2cc1[nH]n2`, the figures for the inhibition in experiment [1], in experiment [4] and in experiment [6] were 23%, 22% and 25%, respectively. Moreover, the ΔTm in experiment [2] was 4.2 °C; in experiment [5], 5.8 °C; in experiment [8] it was 8.4 °C. The IC50 was found to be 2.3 µM in experiment [3] and 0.506 µM in experiment [7].
